# Measurements from ChEMBL document CHEMBL1140127, “Enantiomeric propanolamines as selective N-methyl-D-aspartate 2B receptor antagonists” (J Med Chem, 2008).
# Legend:
# [1] = molecular target: Glutamate NMDA receptor; Grin1/Grin2b (Rattus norvegicus, UniProt P35439+Q00960); test: Inhibition of rat recombinant NR1/NR2B receptor expressed in Xenopus oocytes assessed as inhibition of glutamate and glycine-induced evoked current by two electrode voltage clamp method; format: cell-based, Oocyte
# [2] = molecular target: T1, Adrenergic receptor alpha-1 (Rattus norvegicus, UniProt P15823+P23944+P43140); test: Displacement of [3H]prazosin from alpha1 adrenergic receptor in rat brain; format: tissue-based
# T1 sequence (P15823 whole entry): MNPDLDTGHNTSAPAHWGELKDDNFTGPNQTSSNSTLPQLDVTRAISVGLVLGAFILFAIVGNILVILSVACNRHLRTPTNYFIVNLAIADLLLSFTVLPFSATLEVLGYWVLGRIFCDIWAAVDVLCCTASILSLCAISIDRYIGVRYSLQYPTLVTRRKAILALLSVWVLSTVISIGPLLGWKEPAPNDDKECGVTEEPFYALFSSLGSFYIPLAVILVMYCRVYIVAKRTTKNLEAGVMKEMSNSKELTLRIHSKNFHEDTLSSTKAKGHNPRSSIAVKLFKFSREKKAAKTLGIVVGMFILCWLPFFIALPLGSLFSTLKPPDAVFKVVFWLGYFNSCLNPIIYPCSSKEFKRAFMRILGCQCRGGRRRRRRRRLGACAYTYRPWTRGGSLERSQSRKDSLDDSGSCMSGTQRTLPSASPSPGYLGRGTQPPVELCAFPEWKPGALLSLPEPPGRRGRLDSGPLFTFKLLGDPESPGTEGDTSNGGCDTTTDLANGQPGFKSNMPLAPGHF
# T1 sequence (P23944 whole entry): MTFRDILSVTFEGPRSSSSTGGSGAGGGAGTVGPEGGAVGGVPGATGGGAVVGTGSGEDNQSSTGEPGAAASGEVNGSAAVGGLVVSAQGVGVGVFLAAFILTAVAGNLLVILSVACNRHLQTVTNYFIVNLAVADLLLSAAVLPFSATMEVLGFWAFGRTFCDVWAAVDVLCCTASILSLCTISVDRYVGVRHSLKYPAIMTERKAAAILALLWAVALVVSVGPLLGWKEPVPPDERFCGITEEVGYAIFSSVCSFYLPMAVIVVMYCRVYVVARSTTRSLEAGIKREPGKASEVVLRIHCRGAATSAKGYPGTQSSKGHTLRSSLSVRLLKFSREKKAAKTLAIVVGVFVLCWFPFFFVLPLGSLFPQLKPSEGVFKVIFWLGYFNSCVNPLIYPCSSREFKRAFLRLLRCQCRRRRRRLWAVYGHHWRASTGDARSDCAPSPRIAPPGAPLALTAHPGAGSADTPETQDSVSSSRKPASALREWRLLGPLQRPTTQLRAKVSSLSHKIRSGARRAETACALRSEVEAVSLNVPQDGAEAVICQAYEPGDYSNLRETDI
# T1 sequence (P43140 whole entry): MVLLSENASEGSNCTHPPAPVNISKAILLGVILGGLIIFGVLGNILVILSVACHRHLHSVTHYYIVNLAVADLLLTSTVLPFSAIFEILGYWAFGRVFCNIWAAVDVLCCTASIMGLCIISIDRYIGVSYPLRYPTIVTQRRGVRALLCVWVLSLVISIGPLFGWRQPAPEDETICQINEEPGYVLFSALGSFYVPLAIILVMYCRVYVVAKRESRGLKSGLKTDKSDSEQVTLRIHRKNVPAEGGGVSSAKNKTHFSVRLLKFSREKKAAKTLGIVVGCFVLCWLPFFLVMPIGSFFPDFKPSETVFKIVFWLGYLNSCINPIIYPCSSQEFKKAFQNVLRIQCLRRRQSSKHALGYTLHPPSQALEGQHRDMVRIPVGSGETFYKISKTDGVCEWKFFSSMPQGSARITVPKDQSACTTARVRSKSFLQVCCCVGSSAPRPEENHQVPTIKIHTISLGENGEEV
# In short: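 Rat brain membranes; displacement of [3H]-prazosin at 4–6 concentrations, each point in duplicate. IC50 from displacement curves fitted by nonlinear least-squares regression.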
# Glutamate NMDA receptor; Grin1/Grin2b, sequence (Q00960 whole entry, other chains not shown): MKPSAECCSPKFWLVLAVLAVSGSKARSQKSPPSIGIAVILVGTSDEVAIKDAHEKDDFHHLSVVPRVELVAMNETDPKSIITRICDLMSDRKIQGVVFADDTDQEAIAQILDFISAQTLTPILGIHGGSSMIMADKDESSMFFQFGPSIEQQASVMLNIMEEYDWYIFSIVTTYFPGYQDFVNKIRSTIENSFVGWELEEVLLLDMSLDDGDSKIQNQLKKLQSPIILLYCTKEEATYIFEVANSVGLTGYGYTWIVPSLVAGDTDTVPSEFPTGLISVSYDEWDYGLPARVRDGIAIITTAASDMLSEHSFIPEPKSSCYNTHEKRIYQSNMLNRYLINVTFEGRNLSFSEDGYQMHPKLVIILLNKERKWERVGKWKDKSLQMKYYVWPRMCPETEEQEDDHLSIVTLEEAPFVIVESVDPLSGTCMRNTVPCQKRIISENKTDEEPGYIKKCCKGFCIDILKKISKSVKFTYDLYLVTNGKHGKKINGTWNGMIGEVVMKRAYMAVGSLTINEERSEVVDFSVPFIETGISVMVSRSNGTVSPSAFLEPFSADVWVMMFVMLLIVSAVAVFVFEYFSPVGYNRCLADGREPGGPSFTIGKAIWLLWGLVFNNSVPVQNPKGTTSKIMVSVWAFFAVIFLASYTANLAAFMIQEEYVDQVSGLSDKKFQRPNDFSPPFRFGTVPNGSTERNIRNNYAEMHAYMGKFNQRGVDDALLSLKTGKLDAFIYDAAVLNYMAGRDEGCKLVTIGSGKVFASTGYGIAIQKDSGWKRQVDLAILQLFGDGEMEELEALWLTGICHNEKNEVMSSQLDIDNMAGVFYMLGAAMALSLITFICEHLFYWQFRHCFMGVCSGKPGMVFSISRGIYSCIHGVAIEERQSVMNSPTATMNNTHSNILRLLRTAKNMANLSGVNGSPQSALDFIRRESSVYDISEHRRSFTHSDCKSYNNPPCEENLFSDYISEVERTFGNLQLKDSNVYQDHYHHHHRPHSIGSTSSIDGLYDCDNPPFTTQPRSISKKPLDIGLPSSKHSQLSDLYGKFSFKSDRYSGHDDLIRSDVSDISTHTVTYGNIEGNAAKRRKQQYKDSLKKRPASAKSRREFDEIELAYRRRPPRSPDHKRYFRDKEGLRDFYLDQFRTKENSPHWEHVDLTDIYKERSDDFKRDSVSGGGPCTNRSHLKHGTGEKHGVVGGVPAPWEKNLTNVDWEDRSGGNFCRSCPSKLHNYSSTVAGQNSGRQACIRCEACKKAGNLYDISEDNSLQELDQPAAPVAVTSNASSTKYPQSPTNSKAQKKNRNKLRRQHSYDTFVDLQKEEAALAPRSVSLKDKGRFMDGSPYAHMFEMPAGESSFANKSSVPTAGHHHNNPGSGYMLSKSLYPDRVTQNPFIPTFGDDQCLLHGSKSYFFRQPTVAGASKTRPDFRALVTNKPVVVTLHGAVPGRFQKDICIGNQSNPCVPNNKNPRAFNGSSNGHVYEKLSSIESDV
SMILES,IC50 [1] [nM],IC50 [2] [nM]
O=S(=O)(Nc1ccc(OC[C@@H](O)CNCCc2ccc(Cl)c(Cl)c2)cc1)c1ccccc1,1450,–
CS(=O)(=O)Nc1ccc(OC[C@@H](O)CNCCc2ccc(Cl)c(Cl)c2)c(F)c1,72,–
CS(=O)(=O)Nc1ccc(OC[C@@H](O)CN(CCc2ccc(Cl)c(Cl)c2)CCc2ccccc2O)cc1,755,–
CS(=O)(=O)Nc1ccc(OC[C@@H](O)CN(CCc2ccc(Cl)c(Cl)c2)Cc2c(F)c(F)c(F)c(F)c2F)cc1,524,–
CS(=O)(=O)Nc1ccc(OC[C@@H](O)CN(CCc2ccc(Cl)c(Cl)c2)Cc2cccnc2)cc1,278,–
CS(=O)(=O)Nc1ccc(OC[C@@H](O)CNCCc2ccc(F)c(Cl)c2)cc1,397,–
CS(=O)(=O)Nc1ccc(OC[C@@H](O)CNCCc2ccc(Cl)cc2Cl)cc1,2320,–
CS(=O)(=O)Nc1ccc(OC[C@@H](O)CNCCc2cc(O)cc(O)c2)cc1,> 100000,–
Cc1ccccc1CN(CCc1ccc(Cl)c(Cl)c1)C[C@H](O)COc1ccc(NS(C)(=O)=O)cc1,5700,–
CS(=O)(=O)Nc1ccc(OC[C@@H](O)CNCCc2ccc(Cl)c(Cl)c2)cc1F,427,–
CC(=O)Oc1ccccc1CN(CCc1ccc(Cl)c(Cl)c1)C[C@H](O)COc1ccc(NS(C)(=O)=O)cc1,500,–
CS(=O)(=O)Nc1ccc(OC[C@@H](O)CNCCc2ccccc2O)cc1,2000,–
CS(=O)(=O)Nc1ccc(OC[C@@H](O)CN(CCc2ccccc2)CCc2ccc(Cl)c(Cl)c2)cc1,3510,–
CS(=O)(=O)Nc1ccc(OC[C@@H](O)CNCCc2ccc(Cl)cc2)cc1,101,9500
CN(c1ccc(OC[C@@H](O)CNCCc2ccc(Cl)c(Cl)c2)cc1)S(C)(=O)=O,9910,–
COc1cccc(OC)c1CN(CCc1ccc(Cl)c(Cl)c1)C[C@H](O)COc1ccc(NS(C)(=O)=O)cc1,11900,–
CS(=O)(=O)Nc1ccc(OC[C@@H](O)CN(CCc2ccc(Cl)c(Cl)c2)CC2CCCCC2)cc1,9840,–
CS(=O)(=O)Nc1ccc(OC[C@@H](O)CN(CCc2ccc(Cl)c(Cl)c2)Cc2ccc(F)c(F)c2F)cc1,51,> 10000
CS(=O)(=O)Nc1ccc(OC[C@@H](O)CN(CCc2ccc(Cl)c(Cl)c2)Cc2cccc3c2OCO3)cc1,5010,–
COc1ccccc1CN(CCc1ccc(Cl)c(Cl)c1)C[C@H](O)COc1ccc(NS(C)(=O)=O)cc1,3860,–
Cc1ccc(CN(CCc2ccc(Cl)c(Cl)c2)C[C@H](O)COc2ccc(NS(C)(=O)=O)cc2)cc1,5410,–
CCCN(CCc1ccc(Cl)c(Cl)c1)C[C@H](O)COc1ccc(NS(C)(=O)=O)cc1,635,–
CS(=O)(=O)Nc1ccc(OC[C@@H](O)CN(CCc2ccc(Cl)c(Cl)c2)Cc2cccc(F)c2)cc1,249,–

SMILES,IC50 [1] [nM],IC50 [2] [nM]
CS(=O)(=O)Nc1ccc(OC[C@@H](O)CN(CCc2ccc(Cl)c(Cl)c2)Cc2ccccc2Br)cc1,38,–
CS(=O)(=O)Nc1ccc(OC[C@@H](O)CN(CCc2ccc(Cl)c(Cl)c2)Cc2c(F)cccc2F)cc1,281,–
CS(=O)(=O)Nc1ccc(OC[C@@H](O)CN(CCc2ccc(Cl)c(Cl)c2)Cc2ccccc2)cc1,177,–
CS(=O)(=O)Nc1cccc(OC[C@@H](O)CNCCc2ccc(Cl)c(Cl)c2)c1,530,–
CS(=O)(=O)Nc1ccc(OC[C@@H](O)CN(CCc2ccc(Cl)c(Cl)c2)Cc2ccc(O)cc2)cc1,113,–
CS(=O)(=O)Nc1ccc(OC[C@@H](O)CN(CCc2ccc(Cl)c(Cl)c2)Cc2ccccc2O)cc1,662,> 10000
CS(=O)(=O)Nc1ccc(OC[C@@H](O)CNCCc2ccc(F)cc2)cc1,748,–
CS(=O)(=O)Nc1ccc(OC[C@@H](O)CNCCc2cccc(Cl)c2)cc1,628,–
CC(=O)Nc1ccc(OC[C@@H](O)CNCCc2ccc(Cl)c(Cl)c2)cc1,4370,–
CCCCN(CCc1ccc(Cl)c(Cl)c1)C[C@@H](O)COc1ccc(NS(C)(=O)=O)cc1,1280,–
C[C@H](NC[C@H](O)COc1ccc(NS(C)(=O)=O)cc1)c1cccc2ccccc12,5070,–
CS(=O)(=O)Nc1ccccc1OC[C@@H](O)CNCCc1ccc(Cl)c(Cl)c1,12000,–
COc1cccc(CN(CCc2ccc(Cl)c(Cl)c2)C[C@H](O)COc2ccc(NS(C)(=O)=O)cc2)c1OC,2790,–
CCCCS(=O)(=O)Nc1ccc(OC[C@@H](O)CNCCc2ccc(Cl)c(Cl)c2)cc1,6790,–
Cc1cc(OC[C@@H](O)CNCCc2ccc(Cl)c(Cl)c2)ccc1NS(C)(=O)=O,687,–
CN(CCc1ccc(Cl)c(Cl)c1)C[C@@H](O)COc1ccc(NS(C)(=O)=O)cc1,253,–
CS(=O)(=O)Nc1ccc(OC[C@H](O)CN(CCO)CCc2ccc(Cl)c(Cl)c2)cc1,173,–
CS(=O)(=O)Nc1ccc(OC[C@@H](O)CN(CCc2ccc(Cl)c(Cl)c2)Cc2cccc(O)c2O)cc1,1820,–
CS(=O)(=O)Nc1ccc(OC[C@@H](O)CN(CCc2ccc(Cl)c(Cl)c2)Cc2nccs2)cc1,3580,–
O=[N+]([O-])c1ccc(OC[C@@H](O)CNCCc2ccc(Cl)c(Cl)c2)cc1,9380,–
CS(=O)(=O)Nc1ccc(OC[C@@H](O)CNCCc2ccc3c(c2)OCO3)cc1,951,–
CS(=O)(=O)Nc1ccc(OC[C@@H](O)CN(CCc2ccc(Cl)c(Cl)c2)Cc2ccccc2F)cc1,80,> 10000
CS(=O)(=O)Nc1ccc(OC[C@@H](O)CNCCc2ccccc2F)cc1,573,–

SMILES,IC50 [1] [nM],IC50 [2] [nM]
CS(=O)(=O)Nc1ccc(OC[C@@H](O)CNCCc2ccc(O)c(O)c2)cc1,> 100000,–
CS(=O)(=O)Nc1ccc(OC[C@@H](O)CN(CCc2ccc(Cl)c(Cl)c2)Cc2ccc(F)cc2)cc1,275,–
CS(=O)(=O)Nc1ccc(OC[C@H](O)CNCCc2ccc(Cl)c(Cl)c2)cc1,188,–
CS(=O)(=O)Nc1ccc(OC[C@@H](O)CNCCc2cccc(O)c2)cc1,4430,–
CCCS(=O)(=O)Nc1ccc(OC[C@@H](O)CNCCc2ccc(Cl)c(Cl)c2)cc1,6100,–
O=C(Nc1ccc(OC[C@@H](O)CNCCc2ccc(Cl)c(Cl)c2)cc1)C(Cl)Cl,12800,–
CC(C)N(CCc1ccc(Cl)c(Cl)c1)C[C@H](O)COc1ccc(NS(C)(=O)=O)cc1,603,–
CCS(=O)(=O)Nc1ccc(OC[C@@H](O)CNCCc2ccc(Cl)c(Cl)c2)cc1,587,–
CS(=O)(=O)Nc1ccc(OC[C@H](O)CN(CCc2ccc(Cl)c(Cl)c2)Cc2cccc(O)c2)cc1,409,–
CS(=O)(=O)Nc1ccc(OC[C@H](O)CN(CCc2ccc(Cl)c(Cl)c2)Cc2ccccc2O)cc1,433,–
CCCCCN(CCc1ccc(Cl)c(Cl)c1)C[C@H](O)COc1ccc(NS(C)(=O)=O)cc1,659,–
CS(=O)(=O)Nc1ccc(OC[C@@H](O)CNCCc2ccc([N+](=O)[O-])cc2)cc1,1140,–
CS(=O)(=O)Nc1ccc(OC[C@@H](O)CNCCc2ccccc2Cl)cc1,429,–
CS(=O)(=O)Nc1ccc(OC[C@@H](O)CN(CCc2ccc(Cl)c(Cl)c2)Cc2ccc(O)cc2O)cc1,146,–
CN(CCc1ccc(Cl)c(Cl)c1)C[C@H](O)COc1ccc(NS(C)(=O)=O)cc1,130,1400
CS(=O)(=O)Nc1ccc(OC[C@@H](O)CN(CCc2ccc(Cl)c(Cl)c2)Cc2ccccc2Cl)cc1,479,–
CS(=O)(=O)Nc1ccc(OC[C@@H](O)CN(CCc2ccc(Cl)c(Cl)c2)Cc2ccccc2[N+](=O)[O-])cc1,589,–
CS(=O)(=O)Nc1ccc(OC[C@@H](O)CNCCc2ccc(O)cc2)cc1,7240,–
CS(=O)(=O)Nc1ccc(OC[C@@H](O)CN(CCc2ccc(Cl)c(Cl)c2)Cc2ccccc2C(F)(F)F)cc1,3720,–
CS(=O)(=O)Nc1ccc(OC[C@@H](O)CNCCc2cccc(F)c2)cc1,853,–
O=C(Nc1ccc(OC[C@@H](O)CNCCc2ccc(Cl)c(Cl)c2)cc1)C(Cl)(Cl)Cl,10600,–
